Calls of active or inactive are those of the source. The rule behind the calls is not given here.
Tests used:
Mus musculus [1] = test: Anticonvulsant activity in ip dosed CF1 albino mouse assessed as protection against 32 mA current-induced seizure by 6Hz psychomotor seizure test; type: functional
In short: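 In the 6 Hz psychomotor seizure test, male CF no. 1 albino mice (18-25 g) received the compound ip in 0.5% methylcellulose. Stimulation was at 32 or 44 mA. Doses were varied to give 3-4 points between 0% and 100% protection, and ED50 with 95% confidence interval came from probit analysis.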

Rattus norvegicus [2] = test: Anticonvulsant activity in albino Sprague-Dawley rat assessed as protection against scMet-induced seizures at 50 mg/kg, po after 1 hr; type: functional
In short: (§1)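 Male Sprague-Dawley albino rats (100-150 g) were given the compound orally as a suspension in 0.5% methylcellulose. Seizures were induced by subcutaneous pentylenetetrazol, dissolved in 0.9% saline as a 2.82% solution. The read-out was animals protected over animals tested.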

Mus musculus [3] = test: Teratogenic effect in SWV mouse assessed as number of litters at 502 mg/kg, ip administered on morning of day 8 of gestation; type: toxicity, organism-based; set-up: dose 502 mg/kg, route intraperitoneal; conditions: in vivo
In short: (§2)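 Inbred SWV mouse strain highly susceptible to VPA-induced neural tube defects. Each dam received a single ip injection on gestation day 8.5, dosed within 1.8-4.2 mmol/kg, against a control of 25% aqueous Cremophor EL. Groups were compared with the control, and with the matched VPA sodium-salt dose, by Fisher's exact test (p < 0.05).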

Mus musculus [4] = test: Anticonvulsant activity in CF1 albino mouse assessed as protection against maximal electroshock-induced seizures at 400 mg/kg, ip; type: functional, organism-based; set-up: dose 400 mg/kg
In short: (§3)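 Adult male CF no. 1 albino mice (18-25 g). Test compound suspended in 0.5% methylcellulose and given intraperitoneally at 0.01 mL/g body weight. Maximal electroshock challenge at the stated time. Read-out is the number of animals protected over the number tested; neurotoxicity is scored in parallel.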

Rattus norvegicus [5] = test: Anticonvulsant activity in po dosed albino Sprague-Dawley rat assessed as protection against scMet-induced seizures; type: functional
In short: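 Male Sprague-Dawley albino rats (100-150 g) were dosed orally in 0.5% methylcellulose and tested by MES or by sc pentylenetetrazol (2.82% in 0.9% saline). Doses were varied to give 3-4 points between 0% and 100% protection. ED50 and 95% confidence intervals came from probit analysis.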

Mus musculus [6] = test: Anticonvulsant activity in CF1 albino mouse assessed as protection against maximal electroshock-induced seizures at 100 mg/kg, ip after 4 hrs; type: functional, organism-based; set-up: dose 100 mg/kg; in short: as §3
Mus musculus [7] = test: Anticonvulsant activity in ip dosed CF1 albino mouse assessed as protection against scMet-induced seizures; type: functional
In short: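 Adult male CF no. 1 albino mice (18-25 g) dosed ip with compound suspended in 0.5% methylcellulose (0.01 mL/g body weight). Seizures were induced by subcutaneous pentylenetetrazol, given as a 0.85% solution in 0.9% saline. ED50 was found by varying the dose to give 3-4 points between 0% and 100% protection, then probit analysis with 95% confidence intervals.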

Mus musculus [8] = test: Anticonvulsant activity in CF1 albino mouse assessed as protection against maximal electroshock-induced seizures at 30 mg/kg, ip after 4 hrs; type: functional, organism-based; set-up: dose 30 mg/kg; in short: as §3
Rattus norvegicus [9] = test: Anticonvulsant activity in albino Sprague-Dawley rat assessed as protection against maximal electroshock-induced seizures at 50 mg/kg, po after 4 hrs; type: functional, organism-based; set-up: dose 50 mg/kg
In short: (§4)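 Adult male Sprague-Dawley albino rats (100-150 g) dosed orally with compound suspended in 0.5% methylcellulose (0.04 mL per 10 g). Maximal electroshock challenge at the stated time. Protection is scored in 25% steps as the fraction of animals protected, with neurotoxicity recorded in parallel.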

[10] = Neurotoxicity in ip dosed CF1 albino mouse assessed as minimal motor impairment; type: toxicity, organism-based; conditions: CF1, mouse, in vivo
In short: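 Mice: male CF no. 1 albino (18-25 g), ip dosing in 0.5% methylcellulose. Minimal motor impairment was scored, with doses varied to give four points between no impairment and all animals impaired.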

Mus musculus [11] = test: Neurotoxicity in CF1 albino mouse at 30 mg/kg, ip after 4 hrs; type: toxicity, organism-based; set-up: dose 30 mg/kg, route intraperitoneal; conditions: in vivo
In short: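 Male CF no. 1 albino mice (18-25 g) received a single ip dose as a suspension in 0.5% methylcellulose. The read-out was the number of animals showing neurotoxicity (minimal motor impairment) over the number tested.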

Mus musculus [12] = test: Teratogenic effect in SWV mouse assessed as number of dead fetuses at 671 mg/kg, ip administered on morning of day 8 of gestation; type: toxicity, organism-based; set-up: dose 671 mg/kg, route intraperitoneal; conditions: in vivo; in short: as §2
Rattus norvegicus [13] = test: Anticonvulsant activity in albino Sprague-Dawley rat assessed as protection against scMet-induced seizures at 50 mg/kg, po after 2 hrs; type: functional; in short: as §1
Mus musculus [14] = organism: Mus musculus; test: Protective index, ratio of TD50 for CF1 albino mouse to ED50 for 44 mA-current-induced CF1 albino mouse seizure model; type: functional
In short: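 Protective index is the mouse TD50 (minimal motor impairment) divided by the 6 Hz test ED50 at 32 or 44 mA. Male CF no. 1 mice were dosed ip in 0.5% methylcellulose, and values came from probit analysis.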

Mus musculus [15] = test: Anticonvulsant activity in CF1 albino mouse assessed as protection against scMet-induced seizures at 300 mg/kg, ip after 4 hrs; type: functional, organism-based; set-up: dose 300 mg/kg
In short: (§5)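 Adult male CF no. 1 albino mice (18-25 g) dosed intraperitoneally with compound suspended in 0.5% methylcellulose (0.01 mL/g). Convulsant challenge given subcutaneously as a 0.85% pentylenetetrazol solution in 0.9% saline. Read-out is animals protected over animals tested, with neurotoxicity scored in parallel.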

Mus musculus [16] = test: Anticonvulsant activity in CF1 albino mouse assessed as protection against 44 mA-current-induced seizure at 25 mg/kg, ip by 6Hz psychomotor seizure test; type: functional, organism-based; set-up: dose 25 mg/kg
In short: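 6 Hz psychomotor seizure test in male CF no. 1 mice, with compound given ip as a 0.5% methylcellulose suspension. Groups of 8 animals per dose. The 32 mA test used 25, 70 and 130 mg/kg; the 44 mA test used 25, 50, 75 and 100 mg/kg. ED50 and 95% confidence interval were obtained by probit analysis.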

Rattus norvegicus [17] = test: Anticonvulsant activity in albino Sprague-Dawley rat assessed as protection against maximal electroshock-induced seizures at 50 mg/kg, po after 2 hrs; type: functional; in short: as §4
Mus musculus [18] = test: Teratogenic effect in SWV mouse assessed as number of litters at 336 mg/kg, ip administered on morning of day 8 of gestation; type: toxicity, organism-based; set-up: dose 336 mg/kg, route intraperitoneal; conditions: in vivo; in short: as §2
Mus musculus [19] = test: Teratogenic effect in SWV mouse assessed as number of implants at 502 mg/kg, ip administered on morning of day 8 of gestation; type: toxicity, organism-based; set-up: dose 502 mg/kg, route intraperitoneal; conditions: in vivo; in short: as §2
Mus musculus [20] = test: Teratogenic effect in SWV mouse assessed as resorptions at 671 mg/kg, ip administered on morning of day 8 of gestation; type: toxicity, organism-based; set-up: dose 671 mg/kg, route intraperitoneal; conditions: in vivo; in short: as §2
Mus musculus [21] = test: Teratogenic effect in VPA-induced SWV mouse assessed as number of fetuses with neural tube deffects at 336 mg/kg, ip administered on morning of day 8 of gestation; type: toxicity, organism-based; set-up: dose 336 mg/kg, route intraperitoneal; conditions: in vivo; in short: as §2
Mus musculus [22] = test: Anticonvulsant activity in CF1 albino mouse assessed as protection against maximal electroshock-induced seizures at 300 mg/kg, ip after 4 hrs; type: functional, organism-based; set-up: dose 300 mg/kg; in short: as §3
Rattus norvegicus [23] = organism: Rattus norvegicus; test: Anticonvulsant activity in hippocampal kindled Sprague-Dawley rat model; type: functional; conditions: albino Sprague-Dawley, Hippocampus
Mus musculus [24] = test: Teratogenic effect in SWV mouse assessed as resorptions at 502 mg/kg, ip administered on morning of day 8 of gestation; type: toxicity, organism-based; set-up: dose 502 mg/kg, route intraperitoneal; conditions: in vivo; in short: as §2
Mus musculus [25] = test: Anticonvulsant activity in CF1 albino mouse assessed as protection against scMet-induced seizures at 30 mg/kg, ip after 0.5 hrs; type: functional, organism-based; set-up: dose 30 mg/kg; in short: as §5

CC1(C)C(C)(C)C1(F)C(N)=O
ED50 (Mus musculus [1]): 57 mg/kg | Activity (Rattus norvegicus [2]): 75% | Activity (Mus musculus [3]): 10 | Activity (Mus musculus [4]): Active | ED50 (Rattus norvegicus [5]): 6.4 mg/kg | Activity (Mus musculus [6]): Non-toxic | ED50 (Mus musculus [7]): 38 mg/kg | Activity (Mus musculus [8]): Non-toxic | Activity (Rattus norvegicus [9]): inactive | TD50 [10]: 120 mg/kg | Activity (Mus musculus [11]): Non-toxic | Activity (Mus musculus [12]): 0 | Activity (Rattus norvegicus [13]): 75% | PI (Mus musculus [14]): 2 | Activity (Mus musculus [15]): Non-toxic | Activity (Mus musculus [16]): inactive | Activity (Rattus norvegicus [17]): inactive | Activity (Mus musculus [18]): 8 | Activity (Mus musculus [19]): 127 | Activity (Mus musculus [20]): 78.2% | Activity (Mus musculus [21]): 0 | Activity (Mus musculus [22]): Non-toxic | ED50 (Rattus norvegicus [23]): 30 mg/kg | Activity (Mus musculus [24]): 26.8% | Activity (Mus musculus [25]): Non-toxic

— ChEMBL document CHEMBL1153988 (J Med Chem, 2009)
